# In ChEMBL document CHEMBL1125874, “N-(4-Isoxazolylthiazol-2-yl)oxamic acid derivatives as potent orally active antianaphylactic agents” (1991):
# Active and inactive are the calls of the source.
# Tests used:
# Rattus norvegicus [1] = assay: Antianaphylactic activity against IgE-mediated rat passive cutaneous anaphylaxis (PCA) model after intraperitoneal administration.; type: functional; settings: ip
# Procedure, shortened: (§1)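 Female Sprague-Dawley rats (~200 g) received rat anti-ovoalbumin IgE antiserum intradermally at four back sites. Drug in 2% gum arabic given po (10 mL/kg) 10 min or ip (5 mL/kg) 5 min before challenge. Blue-spot area measured at 30 min versus vehicle controls. ED50 by linear regression on at least three doses.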
# Rattus norvegicus [2] = assay: Antianaphylactic activity against IgE-mediated rat passive cutaneous anaphylaxis (PCA) model after oral administration.; type: functional; procedure, shortened: as §1
# Cavia porcellus [3] = species: Cavia porcellus; assay: Inhibitory effect on Antigen-induced SRS-A (slow reacting substance of anaphylaxis) like material release from sensitized guinea pig lung fragments at a concentration of 10 E -5 M; type: functional
# Procedure, shortened: (§2)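 Lungs from ovoalbumin-sensitized guinea pigs were taken at 3 weeks and minced in Krebs' solution (0.1 g tissue/mL). Suspension incubated 15 min at 37 °C. Drug added, then ovoalbumin 1 μg 5 min later, for 15 min at 37 °C. SRS-A-like activity of the filtrate assayed on isolated guinea pig ileum, as % inhibition versus saline controls.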
# Cavia porcellus [4] = species: Cavia porcellus; assay: Inhibitory effect on Antigen-induced SRS-A (slow reacting substance of anaphylaxis) like material release from sensitized guinea pig lung fragments at a concentration of 10 E -8 M; type: functional; procedure, shortened: as §2
# Rattus norvegicus [5] = assay: Antianaphylactic activity at the bronchopulmonary level against IgE-mediated rat PPA model when administered intravenously.; type: functional; settings: iv
# Procedure, shortened: (§3)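 Rats passively sensitized iv with anti-ovoalbumin serum (1 mL/rat). Challenge was iv ovoalbumin 4 mg/kg. Bronchoconstriction measured as air overflow (Konzett-Rössler). Drug given po in 2% gum arabic (10 mL/kg) 30 min before, or iv in 10% DMSO (1 mL/kg) 15 min before. ED50 by linear regression.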
# Cavia porcellus [6] = species: Cavia porcellus; assay: Inhibitory effect on Antigen-induced SRS-A (slow reacting substance of anaphylaxis) like material release from sensitized guinea pig lung fragments at a concentration of 10 E -7 M; type: functional; procedure, shortened: as §2
# Cavia porcellus [7] = species: Cavia porcellus; assay: Inhibitory effect on Antigen-induced SRS-A (slow reacting substance of anaphylaxis) like material release from sensitized guinea pig lung fragments at a concentration of 10 E -6 M; type: functional; procedure, shortened: as §2
# Cavia porcellus [8] = assay: Aantianaphylactic activity at the bronchopulmonary level against IgG-mediated APA model of guinea pig when administered intraperitoneally.; type: functional; settings: ip
# Procedure, shortened: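 Guinea pigs (either sex, 300-400 g) sensitized by a single ip dose of ovoalbumin in liquid petrolatum (20 mg/mL). Tested 3 weeks later. Drug given ip in 2% gum arabic (5 mL/kg) 30 min before aerosol challenge with 2% ovoalbumin. Read-out is delay to severe dyspnea in seconds, with 3 min cutoff. ED50 by linear regression.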
# Rattus norvegicus [9] = assay: Antianaphylactic activity at the bronchopulmonary level against IgE-mediated rat PPA model when administered orally.; type: functional; settings: po; procedure, shortened: as §3
# Rattus norvegicus [10] = assay: Antianaphylactic activity against IgE-mediated rat PCA model after oral administration; Not active; type: functional, organism-based; procedure, shortened: as §1
# Cavia porcellus [11] = species: Cavia porcellus; assay: Inhibitory effect on Antigen-induced SRS-A (slow reacting substance of anaphylaxis) like material release from sensitized guinea pig lung fragments at a concentration of 10 E -4 M; type: functional; procedure, shortened: as §2
smiles,measurement,setting,value
NCCO.O=C(O)C(=O)Nc1nc(-c2cc(CO)no2)cs1,ED50,Rattus norvegicus [1],0.007 mg/kg
same,ED50,Rattus norvegicus [2],0.7 mg/kg
CCOCCOC(=O)C(=O)Nc1nc(-c2cc(Cl)no2)cs1,ED50,Rattus norvegicus [1],6 mg/kg
same,ED50,Rattus norvegicus [2],> 30 mg/kg
COc1cc(-c2csc(NC(=O)C(=O)O)n2)on1.NCCO,ED50,Rattus norvegicus [1],1.2 mg/kg
same,ED50,Rattus norvegicus [2],8 mg/kg
CCOCCOC(=O)C(=O)Nc1nc(-c2cc(COC)no2)cs1,ED50,Rattus norvegicus [1],2.4 mg/kg
same,ED50,Rattus norvegicus [2],0.7 mg/kg
CCOCCOC(=O)C(=O)Nc1nc(-c2cc(C)no2)cs1 [ASOBAMAST],Inhibition,Cavia porcellus [3],52%
same,Inhibition,Cavia porcellus [4],18%
same,ED50,Rattus norvegicus [5],0.09 mg/kg
same,ED50,Rattus norvegicus [1],0.04 mg/kg
same,Inhibition,Cavia porcellus [6],43%
same,Inhibition,Cavia porcellus [7],48%
same,ED50,Rattus norvegicus [2],1.3 mg/kg
same,ED50,Cavia porcellus [8],185 mg/kg
same,ED50,Rattus norvegicus [9],4.7 mg/kg
CCOCCOC(=O)C(=O)Nc1nc(-c2conc2C)cs1,ED50,Rattus norvegicus [1],> 100 mg/kg
same,ED50,Rattus norvegicus [2],> 100 mg/kg
O=C([O-])c1cc(=O)c2c(OCC(O)COc3cccc4oc(C(=O)[O-])cc(=O)c34)cccc2o1.[Na+].[Na+] [CROMOLYN SODIUM],Inhibition,Cavia porcellus [3],38%
same,ED50,Rattus norvegicus [10],inactive
same,ED50,Rattus norvegicus [5],0.82 mg/kg
same,ED50,Rattus norvegicus [1],12 mg/kg
same,Inhibition,Cavia porcellus [7],20%
same,Inhibition,Cavia porcellus [11],46%
same,ED50,Cavia porcellus [8],> 1000 mg/kg
same,ED50,Rattus norvegicus [9],> 100 mg/kg
NCCO.O=C(O)C(=O)Nc1nc(-c2cc(Cl)no2)cs1,ED50,Rattus norvegicus [1],> 30 mg/kg
same,ED50,Rattus norvegicus [2],> 30 mg/kg
NCCO.O=C(O)C(=O)Nc1nc(-c2conc2-c2c(F)cccc2Cl)cs1,ED50,Rattus norvegicus [1],30 mg/kg
same,ED50,Rattus norvegicus [2],> 100 mg/kg
NCCO.O=C(O)C(=O)Nc1nc(-c2cc(CO)on2)cs1,ED50,Rattus norvegicus [1],> 100 mg/kg
same,ED50,Rattus norvegicus [2],> 30 mg/kg
CCOCCOC(=O)C(=O)Nc1nc(-c2cc(CO)on2)cs1,ED50,Rattus norvegicus [1],1.8 mg/kg
same,ED50,Rattus norvegicus [2],14 mg/kg
CCOCCOC(=O)C(=O)Nc1nc(-c2cc(Br)no2)c(CC)s1,ED50,Rattus norvegicus [1],3 mg/kg
same,ED50,Rattus norvegicus [2],9 mg/kg
CCOCCOC(=O)C(=O)Nc1nc(-c2cc(-c3c(F)cccc3Cl)no2)cs1,ED50,Rattus norvegicus [1],1.1 mg/kg
same,ED50,Rattus norvegicus [2],> 30 mg/kg
NCCO.O=C(O)C(=O)Nc1nc(-c2cc(-c3ccccc3)no2)cs1,ED50,Rattus norvegicus [1],0.24 mg/kg
same,ED50,Rattus norvegicus [2],0.6 mg/kg
COCCOC(=O)C(=O)Nc1nc(-c2cc(Br)no2)cs1,ED50,Rattus norvegicus [1],7 mg/kg
same,ED50,Rattus norvegicus [2],> 100 mg/kg
NCCCC[C@H](N)C(=O)O.O=C(O)C(=O)Nc1nc(-c2conc2-c2ccccc2)cs1,ED50,Rattus norvegicus [1],> 100 mg/kg
same,ED50,Rattus norvegicus [2],> 100 mg/kg
CCOCCOC(=O)C(=O)Nc1nc(-c2cc(-c3ccccc3)on2)cs1,ED50,Rattus norvegicus [1],0.2 mg/kg
same,ED50,Rattus norvegicus [2],13 mg/kg
CCOCCOC(=O)C(=O)Nc1nc(-c2cc(OCc3ccccc3)no2)cs1,ED50,Rattus norvegicus [1],3.7 mg/kg
same,ED50,Rattus norvegicus [2],> 100 mg/kg
NCCCC[C@H](N)C(=O)O.O=C(O)C(=O)Nc1nc(-c2cc(-c3ccccc3)no2)cs1,ED50,Rattus norvegicus [1],0.24 mg/kg
same,ED50,Rattus norvegicus [2],2.4 mg/kg
O=C(O)C(=O)Nc1nc(-c2cc(Br)no2)cs1,ED50,Rattus norvegicus [1],3 mg/kg
same,ED50,Rattus norvegicus [2],> 30 mg/kg
CCOCCOC(=O)C(=O)Nc1nc(-c2cc(C(=O)OCC)no2)cs1,ED50,Rattus norvegicus [1],0.08 mg/kg
same,ED50,Rattus norvegicus [2],1.9 mg/kg
NCCO.O=C(O)C(=O)Nc1nc(-c2cc(-c3c(F)cccc3Cl)no2)cs1,ED50,Rattus norvegicus [1],2.4 mg/kg
same,ED50,Rattus norvegicus [2],> 30 mg/kg
CCOCCOC(=O)C(=O)Nc1nc(-c2c(-c3c(F)cccc3Cl)noc2C)cs1,ED50,Rattus norvegicus [1],> 10 mg/kg
same,ED50,Rattus norvegicus [2],> 30 mg/kg
CCOCCOC(=O)C(=O)Nc1nc(-c2c(-c3ccccc3)noc2C)cs1,ED50,Rattus norvegicus [1],> 10 mg/kg
same,ED50,Rattus norvegicus [2],> 100 mg/kg
Cc1cc(-c2csc(NC(=O)C(=O)O)n2)on1.NCCCC[C@H](N)C(=O)O,ED50,Rattus norvegicus [1],0.3 mg/kg
same,ED50,Rattus norvegicus [2],6 mg/kg
NCCO.O=C(O)C(=O)Nc1nc(-c2cc(Br)no2)cs1,ED50,Rattus norvegicus [1],7 mg/kg
same,ED50,Rattus norvegicus [2],> 30 mg/kg
NCCO.O=C(O)C(=O)Nc1nc(-c2cc(-c3ccccc3)on2)cs1,ED50,Rattus norvegicus [1],0.23 mg/kg
same,ED50,Rattus norvegicus [2],2.6 mg/kg
NCCCC[C@H](N)C(=O)O.O=C(O)C(=O)Nc1nc(-c2cc(Br)no2)cs1,ED50,Rattus norvegicus [1],0.5 mg/kg
same,ED50,Rattus norvegicus [2],8 mg/kg
CCOCCOC(=O)C(=O)Nc1nc(-c2cc(C)on2)cs1,ED50,Rattus norvegicus [1],1.3 mg/kg
same,ED50,Rattus norvegicus [2],2 mg/kg
O=C(Nc1nc(-c2cc(-c3c(F)cccc3Cl)no2)cs1)C(=O)OCc1ccccc1,ED50,Rattus norvegicus [1],> 30 mg/kg
same,ED50,Rattus norvegicus [2],> 30 mg/kg
CCOCCOC(=O)C(=O)Nc1nc(-c2cc(Br)no2)cs1,ED50,Rattus norvegicus [1],11 mg/kg
same,ED50,Rattus norvegicus [2],> 30 mg/kg
CCOCCOC(=O)C(=O)Nc1nc(-c2cc(OC)no2)cs1,ED50,Rattus norvegicus [1],3 mg/kg
same,ED50,Rattus norvegicus [2],11 mg/kg
Cc1cc(-c2csc(NC(=O)C(=O)O)n2)no1.NCCCC[C@H](N)C(=O)O,ED50,Rattus norvegicus [1],1.7 mg/kg
same,ED50,Rattus norvegicus [2],17 mg/kg
CCOC(=O)C(=O)Nc1nc(-c2cc(C)no2)cs1,ED50,Rattus norvegicus [1],0.2 mg/kg
same,ED50,Rattus norvegicus [2],0.7 mg/kg
CCOC(=O)C(=O)Nc1nc(-c2cc(Br)no2)cs1,ED50,Rattus norvegicus [1],12 mg/kg
same,ED50,Rattus norvegicus [2],> 100 mg/kg
CC(C)(C)OC(=O)C(=O)Nc1nc(-c2cc(-c3ccccc3)no2)cs1,ED50,Rattus norvegicus [1],9 mg/kg
same,ED50,Rattus norvegicus [2],7 mg/kg
